Measured values as given in ChEMBL document CHEMBL4330167, “Chloraserrtone A, a Sesquiterpenoid Dimer from Chloranthus serratus” (J Nat Prod, 2019).

Legend:
[1] = Cytotoxicity against mouse RAW264.7 cells assessed as cellular metabolic activity at 50 uM after 48 hrs by MTT assay relative to control; type: ADME, cell-based; conditions: read-out: Activity
How it was run: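 RAW264.7 cells at 5 × 10^4 cells/mL exposed to 50 μM test agent (DMSO solution) for 48 h. MTT then added at 5 mg/mL in sterile PBS for 4 h; formazan dissolved in DMSO and absorbance read at 490 nm. Triplicate treatments.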

RAW264.7 = assay: Anti-inflammatory activity in mouse RAW264.7 cells assessed as inhibition of LPS-induced NO production preincubated for 30 mins followed by LPS stimulation and measured after 24 hrs by Griess reagent based colorimetric method; type: functional, cell-based
How it was run: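 RAW264.7 murine macrophages in DMEM with 10% supplement, 37 °C, 5% CO2, grown 24 h before treatment. Test agents at several concentrations added 30 min before 1 μg/mL LPS (or no LPS). After 24 h, supernatant mixed with Griess reagents I and II; absorbance at 560 nm. IC50 derived only where cell activity at 50 μM stayed ≥50%. L-NIL as positive control.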

Compound	viability at 48 h, 50 µM [1] [%]	IC50 (RAW264.7) [µM]
COC(=O)/C(C)=C1\C(=O)[C@H](O)[C@]2(C)C3=C(C[C@@H]4[C@]5(OC(=O)C6=C5C[C@H]5[C@](O)(COC(=O)/C(C)=C/COC(=O)CCC(=O)OC6)[C@H]6C[C@H]6[C@]45C)[C@H]31)[C@H]1C[C@H]12 [SHIZUKAOL B]	55.4	> 50
CC1=C2C3=C4[C@](C)([C@@H]5C[C@@H]5[C@@]4(O)C[C@@H]4[C@]35OC(=O)C3=C5C[C@H]5[C@](O)(COC(=O)/C=C(\C)COC(=O)CCC(=O)OC3)[C@H]3C[C@H]3[C@]45C)[C@@H](O)[C@@]2(O)OC1=O	< 50	–
COC(=O)/C(C)=C1\C(=O)[C@H](O)[C@]2(C)C3=C(C[C@@H]4[C@]5(OC(=O)C6=C5C[C@H]5[C@](O)(COC(=O)/C=C(\C)COC(=O)CCC(=O)OC6)[C@H]6C[C@H]6[C@]45C)[C@H]31)[C@H]1C[C@H]12 [SHIZUKAOL F]	53.1	> 50
COC(=O)/C(C)=C1\C(=O)[C@H](O)[C@@]2(C)[C@@H]3C[C@@H]3[C@@]34CCC5=C6C3=C(C(=O)[C@H](O)[C@@]6(C)[C@@H]3C[C@H]53)[C@](C)(C(=O)OC)[C@@H]1[C@@]24O	< 50	–
CO[C@@]12OC(=O)C(C)=C1C1=C3[C@](C)([C@@H]4C[C@@H]4[C@@]3(O)C[C@@H]3[C@]14OC(=O)C1=C4C[C@H]4[C@](O)(COC(=O)/C(C)=C/COC(=O)CCC(=O)OC1)[C@H]1C[C@H]1[C@]34C)[C@H]2O	< 50	–
CC(=N)NCCCC[C@H](N)C(=O)O [L-NIL]	93.3	7
COC(=O)/C(C)=C1/C(=O)[C@H](O)[C@]2(C)C3=C(C[C@@H]4[C@]5(OC(=O)C6=C5C[C@H]5[C@](O)(COC(=O)/C(C)=C/COC(=O)CCC(=O)OC6)[C@H]6C[C@H]6[C@]45C)[C@H]31)[C@H]1C[C@H]12	66.5	25.5
COC(=O)CCC(=O)OCC1=C2C[C@H]3[C@](O)(COC(=O)/C=C(\C)CO)[C@H]4C[C@H]4[C@]3(C)[C@@H]3CC4=C5[C@H](/C(=C(\C)C(=O)OC)C(=O)[C@H](O)[C@@]5(C)[C@@H]5C[C@H]45)[C@]23OC1=O	71.5	23.1
C/C=C(\C)C(=O)OC[C@]1(O)[C@H]2C[C@H]2[C@]2(C)[C@@H]3C[C@@]4(O)C5=C(C6=C(C)C(=O)O[C@]6(O)[C@H](O)[C@@]5(C)[C@@H]5C[C@@H]54)[C@@]34OC(=O)C(COC(C)=O)=C4C[C@@H]12 [SARCANDROLIDE D]	< 50	–
CC1=C2C3=C4[C@@](C)(C(=O)[C@@]2(O)OC1=O)[C@@H]1C[C@@H]1[C@@]4(O)C[C@@H]1[C@]32OC(=O)C3=C2C[C@H]2[C@](O)(COC(=O)/C(C)=C/COC(=O)CCC(=O)OC3)[C@H]3C[C@H]3[C@]12C [SPICACHLORANTIN B]	< 50	–
C/C=C(\C)C(=O)OC[C@]1(O)[C@H]2C[C@H]2[C@]2(C)[C@@H]3CC4=C5[C@H](/C(=C(/C)C(=O)OC)C(=O)[C@H](O)[C@@]5(C)[C@@H]5C[C@H]45)[C@@]34OC(=O)C(COC(C)=O)=C4C[C@@H]12	< 50	–
COC(=O)/C(C)=C1\C(=O)[C@H](O)[C@]2(C)C3=C(C[C@@H]4[C@]5(OC(=O)C(CO)=C5C[C@H]5[C@H](COC(C)=O)[C@H]6C[C@H]6[C@]45C)[C@H]31)[C@H]1C[C@H]12	97	3.7
